Screens (PubChem)
STAT3 act-1: activators of IL-6 induced STAT3 signaling | 0.91% of 190,000 active | activation (% of control), % at 5.6 µM | AID 871 | U3A cells, IL-6 STAT3-luciferase reporter, luminescence; 100% = signal with IL-6 EC80 alone;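 active means activation above the screen-wide mean of compound activation plus 3 SD, cut at about 130% in these data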;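 further: 0% = background luminescence of wells with medium and substrate only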
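Test system: STAT3-luciferase reporter U3A cells; Detection: reporter luminescence signal; Times: 1 h compound pre-exposure, 6 h IL-6 stimulation, 37 °C; Benchmarks: IL-6-only high control; Also added: IL-6 stimulus at 33 ng/mL final.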
STAT1 blocker: STAT1 signaling inhibition. NIH 3T3 STAT1-luciferase reporter, IFN-gamma, luminescence. inhibition, % at 5.5 µM. 0.35% of 200,000 active;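 active means inhibition above a set limit, the mean inhibition across all tested compounds plus 3 SD, cut at about 34% in these data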;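 further: 0% = IFN-gamma with DMSO and 100% = IFN-gamma with 300 µM nifuroxazide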
STAT3 inh: reduces IL-6 driven STAT3 reporter signal. AID 862. 0.89% of 190,000 active. inhibition, % at 5.5 µM. U3A cells, IL-6 STAT3-luciferase reporter, luminescence; host cell line lacks STAT1;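 active means inhibition above the mean inhibition across all screened compounds plus 3 SD, cut at about 44% in these data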;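 further: 0% = DMSO only wells and 100% = 100 µM nifuroxazide control wells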
NF-kB expr up: NF-kB expression increase, human neuronal cells; NF-kB reporter expression; active compounds read high; fold change at 12.5 µM; 1.6% of 190,000 active; AID 1239; in the data active means fold change above about 3.3
STAT1 act-1: increases IFN-gamma driven STAT1 reporter signal. NIH 3T3 STAT1-luciferase reporter, luminescence; 100% = IFN-gamma alone, no compound. activation (% of control), % at 5.5 µM. 2.6% of 200,000 active;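 active means activation above the screen-wide mean activation plus 3 SD, cut at about 130% in these data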;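 further: raw ratio to IFN-gamma control signal so 100% means no change and 0% no light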
APP 5'UTR act: activates APP 5'UTR luciferase reporter. SH-SY5Y APP 5'UTR luciferase reporter, luminescence; zero percent = DMSO vehicle wells. activation, % at 2 µM. 1% of 190,000 active. AID 1276;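 active means activation above a set limit, based on mean plus 3 SD of controls, cut at about 140% in these data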
STAT3 act-2: STAT3 activation, confirmation assay; shares compounds with STAT3 act-1; U3A STAT3-luciferase reporter, IL-6 potentiation, luminescence; U3A cells lack STAT1; 100 means same as IL-6 alone; potentiation (% of control), % at 5.7 µM; 64% of 1,200 active; AID 1267;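 active means percent activation of the STAT3 luciferase reporter above a set limit taken from the earlier primary screen, cut at about 130% in these data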;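 further: 0% = background signal of medium plus substrate and 100% = median of IL-6 with DMSO wells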
NFkB act 2: counter-screen for STAT3 activators: NF-kappaB activation; shares compounds with STAT3 act-1; 11% of 1,200 active; human cells, NF-kappaB reporter activation; activation (% of control), % at 5.7 µM; in the data active means activation above about 120%;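 further: reporter induced by TNF-alpha stimulation; 100% = median of stimulated DMSO wells and 0% = no signal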
STAT1 act-2: STAT1 activation in STAT3 activator counter-screen; shares compounds with STAT3 act-1; NIH 3T3 STAT1-luciferase reporter, IFN-gamma, luminescence; activation (% of control), % at 5.7 µM; 13% of 1,200 active;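 active means activation above the solvent-only control well mean plus 3 SD, set per screening run, cut at about 120% in these data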;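 further: 100% = IFN-gamma with DMSO median signal so 100% means no change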
The depositor's hits bear a star. A selection: hits, their analogues and other compounds. The true share with any hit is near 4.9%.

Cc1ccc(C(=O)NCC(=O)OC(C)C(=O)NCCC2=CCCCC2)cc1C (stereo unspecified) was read as STAT3 act-1 99.8, STAT1 blocker -3.4, STAT3 inh -1.3, NF-kB expr up 1.11, STAT1 act-1 103.3 and APP 5'UTR act -1.6.
For O=C(Nc1nc(-c2cccs2)cs1)c1cccc(S(=O)(=O)N2CCCCCC2)c1 the results were STAT3 act-1 139.8*, STAT1 blocker -18.7, STAT3 inh -41.3, NF-kB expr up 0.92, STAT1 act-1 117.0, APP 5'UTR act 31.3, STAT3 act-2 132.5, NFkB act 2 110.6 and STAT1 act-2 124.9*.
`Cc1ccc2nc(SCC(=O)Nc3cc([N+](=O)[O-])ccc3F)[nH]c2c1` gave STAT3 act-1 138.5*, STAT1 blocker 12.2, STAT3 inh -52.8, NF-kB expr up 1.51, STAT1 act-1 88.8, APP 5'UTR act 2.1, STAT3 act-2 138.5*, NFkB act 2 106.8 and STAT1 act-2 97.2.
O=C(Nc1c(Cl)cc(Cl)cc1-c1nc2ccccc2s1)c1ccc(Br)o1 was read as STAT3 act-1 139.1*, STAT1 blocker 11.2, STAT3 inh -51.6, NF-kB expr up 0.81, STAT1 act-1 89.6, APP 5'UTR act -11.9, STAT3 act-2 114.8, NFkB act 2 100.9 and STAT1 act-2 70.6.
For CCOc1cc(C(=O)Nc2cc(C)on2)cc(OCC)c1OCC the results were STAT3 act-1 100.1, STAT1 blocker 5.0, STAT3 inh 3.3, NF-kB expr up 0.99, STAT1 act-1 95.4 and APP 5'UTR act 10.0.
For Cc1cc(C(=O)CSc2nnc(-c3ccccc3)n2Cc2ccc3c(c2)OCO3)c(C)n1C the results were STAT3 act-1 102.7, STAT1 blocker -5.5, STAT3 inh -1.2, NF-kB expr up 0.92, STAT1 act-1 105.0 and APP 5'UTR act 7.8.
Screening Oc1c(Cl)cc(Cl)cc1C1=NNC(c2ccc(Cl)cc2)C1 (stereo unspecified) returned STAT3 act-1 152.0*, STAT1 blocker -1.1, STAT3 inh -40.5, NF-kB expr up 1.01, STAT1 act-1 100.3, APP 5'UTR act 47.8, STAT3 act-2 147.1*, NFkB act 2 106.7 and STAT1 act-2 98.0.
Cc1nn(Cc2c(Cl)cccc2Cl)c(Cl)c1/C=N/NC(=O)c1cccnc1 was read as STAT3 act-1 95.3, STAT1 blocker -11.2, STAT3 inh 9.2, NF-kB expr up 1.22, STAT1 act-1 109.9 and APP 5'UTR act 11.2.
c1ccc2c(c1)ncc1cccn12 was read as STAT3 act-1 143.3*, STAT1 blocker -2.6, STAT3 inh -46.1, NF-kB expr up 0.96, STAT1 act-1 102.3, APP 5'UTR act 10.3, STAT3 act-2 138.1*, NFkB act 2 98.4 and STAT1 act-2 89.7.
`COc1cc(C2SCC(=O)N2c2nnc(C34CC5CC(CC(C5)C3)C4)s2)cc(OC)c1OC` (stereo unspecified) gave STAT3 act-1 165.1*, STAT1 blocker 0.5, STAT3 inh -58.1, NF-kB expr up 1.22, STAT1 act-1 98.6, APP 5'UTR act -9.4, STAT3 act-2 141.7*, NFkB act 2 108.0 and STAT1 act-2 110.7.
O=C(c1cccc(F)c1)N1CCc2ccccc21 was read as STAT3 act-1 145.5*, STAT1 blocker 2.6, STAT3 inh -52.8, NF-kB expr up 1.27, STAT1 act-1 100.5, APP 5'UTR act -10.0, STAT3 act-2 124.7, NFkB act 2 102.7 and STAT1 act-2 97.3.
`O=C(Nc1cc(-c2nc3ccccc3s2)ccc1Cl)c1ccc2c(c1)OCO2` gave STAT3 act-1 137.9*, STAT1 blocker -5.1, STAT3 inh -36.1, NF-kB expr up 1.71, STAT1 act-1 104.6, APP 5'UTR act 28.2, STAT3 act-2 136.6*, NFkB act 2 120.0 and STAT1 act-2 126.8*.
CC(OC(=O)c1snc(C(=O)NC2CCCCC2)c1N)C(=O)NC(C)(C)C (stereo unspecified) was read as STAT3 act-1 73.6, STAT1 blocker 6.8, STAT3 inh 34.5, NF-kB expr up 1.06, STAT1 act-1 93.7 and APP 5'UTR act -9.1.
For CC1CN(S(=O)(=O)c2ccc(C(=O)Nc3nc(-c4cc5ccccc5o4)cs3)cc2)CC(C)O1 (stereo unspecified) the results were STAT3 act-1 100.5, STAT1 blocker 7.6, STAT3 inh -0.4, NF-kB expr up 1.11, STAT1 act-1 93.4 and APP 5'UTR act -7.4.
O=C(Nc1ncc(Cc2cccc([N+](=O)[O-])c2)s1)c1ccco1 was read as STAT3 act-1 93.0, STAT1 blocker -13.3, STAT3 inh 16.6, NF-kB expr up 1.15, STAT1 act-1 112.5 and APP 5'UTR act 46.8.
Screening CCOc1ccc(C(C)NC(=O)C2CCC2)cc1 (stereo unspecified) returned STAT3 act-1 99.3, STAT1 blocker -4.4, STAT3 inh 3.5, NF-kB expr up 1.24, STAT1 act-1 103.9 and APP 5'UTR act -2.4.
Cc1nc2cc3nc(C(F)(F)F)[nH]c3cc2[nH]1 was read as STAT3 act-1 95.3, STAT1 blocker -3.8, STAT3 inh 8.3, NF-kB expr up 1.25, STAT1 act-1 103.3 and APP 5'UTR act 2.3.
`COc1ccccc1C(=O)Nc1cc2cc(Br)ccc2oc1=O` gave STAT3 act-1 137.4*, STAT1 blocker -3.9, STAT3 inh -44.3, NF-kB expr up 1.19, STAT1 act-1 103.6, APP 5'UTR act 2.9, STAT3 act-2 137.7*, NFkB act 2 114.1 and STAT1 act-2 133.9*.
Screening COc1cc(C(C[N+](=O)[O-])c2c(C)[nH]c3ccccc23)cc(OC)c1OC (stereo unspecified) returned STAT3 act-1 141.7*, STAT1 blocker 14.2, STAT3 inh -48.5, NF-kB expr up 1.03, STAT1 act-1 87.3, APP 5'UTR act 4.7, STAT3 act-2 126.0, NFkB act 2 98.2 and STAT1 act-2 91.8.
`O=C(COC(=O)c1n[nH]c2ccccc12)NC(=O)NC1CCCC1` gave STAT3 act-1 100.2, STAT1 blocker -0.6, STAT3 inh 4.3, NF-kB expr up 0.99, STAT1 act-1 100.6 and APP 5'UTR act -9.6.
For CCn1c(/C=C2\C(=O)N(C)c3ccccc32)nc2ccccc2c1=O the results were STAT3 act-1 137.1*, STAT1 blocker -3.1, STAT3 inh -32.7, NF-kB expr up 0.39, STAT1 act-1 102.8, APP 5'UTR act 2.6, STAT3 act-2 131.2, NFkB act 2 111.1 and STAT1 act-2 109.1.
Cc1nnc(NC(=O)c2oc3c(ccc4ccccc43)c2C)s1 was read as STAT3 act-1 149.9*, STAT1 blocker -7.7, STAT3 inh -58.6, NF-kB expr up 1, STAT1 act-1 106.9, APP 5'UTR act -0.1, STAT3 act-2 146.0*, NFkB act 2 106.0 and STAT1 act-2 101.7.
